# Screening results from PubChem BioAssay.
# Only some compounds are listed: those with a hit (about 2.6% of all), similar ones and a draw of the others.
# SENP8 block-1 = inhibitors of human SENP8 protease; purified SENP8, Z-RLRGG-aminoluciferin cleavage, luminescence; hit rate 1.2% among 330,000; inhibition, % at 10 µM; Q96LD8; AID 2540; in the data active = inhibition above about 50%
# Target sequence (Q96LD8 whole entry, looked up): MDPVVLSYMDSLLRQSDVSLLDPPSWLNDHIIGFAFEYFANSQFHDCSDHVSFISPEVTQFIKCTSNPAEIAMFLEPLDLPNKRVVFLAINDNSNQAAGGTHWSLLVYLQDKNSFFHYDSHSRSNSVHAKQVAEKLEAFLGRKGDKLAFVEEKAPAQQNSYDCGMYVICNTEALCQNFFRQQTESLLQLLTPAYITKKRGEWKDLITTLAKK
# SENP1 FRET inh = SENP1 (human) catalytic domain inhibition; recombinant SENP1 catalytic domain, CyPet-SUMO1-YPet FRET cleavage; inhibition, % at 10 µM; hit rate 0.21% among 360,000; AID 624204;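 active = inhibition at least 30% at 10 µM, raw YFP signal under a set limit, fluorescence ratio 0.5 to 1.5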;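 also: 0% = enzyme with DMSO and 100% = no enzyme wells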
# Target sequence (Q9P0U3 419-644 limits assumed): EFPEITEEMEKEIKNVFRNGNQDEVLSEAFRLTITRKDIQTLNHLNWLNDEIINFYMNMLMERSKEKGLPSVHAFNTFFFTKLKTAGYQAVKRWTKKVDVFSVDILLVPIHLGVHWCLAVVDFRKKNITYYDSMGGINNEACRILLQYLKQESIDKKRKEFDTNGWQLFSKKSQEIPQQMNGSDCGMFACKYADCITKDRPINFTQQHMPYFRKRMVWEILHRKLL
#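 Assay system – human recombinant His6-tagged SENP1 catalytic domain enzyme · Input – SENP1 enzyme, 20 pM final · Buffer or medium – Tris pH 8 buffer plus EDTA, NaCl, BME, BSA, NP40, catalase · Schedule – 50 min reaction at room temperature · Technique – FRET read of cyan and yellow fluorescence · Control set – no-enzyme wells low, DMSO-plus-enzyme wells high control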
# SENP6 inh = blocks the human protease SENP6. Q9GZR1. Recombinant SENP6 catalytic domain, aminoluciferin luminescence. inhibition, % at 10 µM. hit rate 1.8% among 330,000. AID 2599;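 active = inhibition above about 50% at the single tested dose, limit read from the data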;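 also: plate controls were DMSO wells with enzyme for no effect and DMSO wells lacking enzyme for full effect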
# SENP8 block-2 = inhibitors of human SENP8 protease. recombinant SENP8, Nedd8 substrate fluorescence. inhibition, % at 20 µM. hit rate 0.64% among 360,000; in the data active = inhibition mostly above about 40%, no sharp cut-off; inactive = mostly below about 27%
# Platelet DG rel = modulates dense granule release in human platelets | human platelet-rich plasma, SFLLRN dense granule ATP release, luminescence | inhibition, %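 (compounds screened at 7.5 µM in platelet-rich plasma)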 | hit rate 0.22% among 300,000 | AID 1663;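 active = mean replicate score, as percent of positive control, at or above 50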
# SENP7 inh = blocks the human protease SENP7 | recombinant SENP7, Z-RLRGG-aminoluciferin luminescence, 40 min | AID 434973 | Q9BQF6 | inhibition, % at 5 µM | hit rate 1.5% among 330,000;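 active = inhibition above about 50% at the single test dose, limit read from the data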;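 also: plate controls were DMSO with enzyme for no effect and no enzyme buffer wells for full effect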
# SENP8 confirm = human SENP8 inhibition, confirmed; inhibition, % at 12.5 µM; hit rate 40% among 6,200; shares compounds with SENP7 inh; Recombinant SENP8, Z-RLRGG-aminoluciferin luminescence, 60 min;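 active = mean inhibition across replicates above about 50%, limit read from the data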
# SENP6 confirm = human SENP6 inhibition, confirmed | recombinant SENP6, Z-RLRGG-aminoluciferin luminescence | shares compounds with SENP7 inh | hit rate 58% among 6,200 | inhibition, % at 12.5 µM | AID 488915
# SENP7 confirm = human SENP7 inhibition, confirmed | shares compounds with SENP7 inh | recombinant SENP7, Z-RLRGG-aminoluciferin luminescence, 40 min | inhibition, % at 12.5 µM | hit rate 69% among 6,200
# Casp3 SENP sel = inhibits human caspase-3 in SENP selectivity test. purified caspase-3, Z-DEVD-aminoluciferin luminescence, 60 min. hit rate 60% among 6,200. inhibition, % at 12.5 µM. shares compounds with SENP7 inh;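 active = mean inhibition above about 50%, limit read from the data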;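 also: plate controls were enzyme with DMSO for no effect and wells without caspase-3 for full effect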
# Target sequence (P42574 28-227 limits assumed): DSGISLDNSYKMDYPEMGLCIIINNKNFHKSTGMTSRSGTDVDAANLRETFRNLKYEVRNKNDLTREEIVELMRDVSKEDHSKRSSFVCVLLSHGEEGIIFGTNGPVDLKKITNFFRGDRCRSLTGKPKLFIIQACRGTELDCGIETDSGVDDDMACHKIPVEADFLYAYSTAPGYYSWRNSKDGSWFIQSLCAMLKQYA
# Luc interf = luminescence interference (SENP counter-screen); AID 488919; Pre-incubated SENP8/Z-RLRGG-aminoluciferin, luciferase luminescence interference; shares compounds with SENP7 inh; hit rate 39% among 6,200; inhibition, % at 12.5 µM;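 active = mean inhibition above about 50% when retested at one dose, limit read from the data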;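 also: plate controls were DMSO wells with completed reaction for no effect and substrate without enzyme for full effect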
# * hit, by the source's call; i = inactive; ? = inconclusive; . = not tested or not shown.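 The calls were made as follows, unless noted: active = mean inhibition above about 50% in the one-dose retest (limit read from the data); inactive = the rest.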
SMILES,SENP8 block-1,SENP1 FRET inh,SENP6 inh,SENP8 block-2,Platelet DG rel,SENP7 inh,SENP8 confirm,SENP6 confirm,SENP7 confirm,Casp3 SENP sel,Luc interf
CCC(=O)Nc1ccc2oc(-c3cccc(C)c3)nc2c1,94*,2,99*,i,.,98*,5,98*,103*,96*,75*
Cc1nc(NC(=O)c2cccc(Cl)c2)sc1C(=O)N1CCCCC1,57*,-5,72*,-40,-10,68*,2,30,6,3,10
COc1ccc(S(N)(=O)=O)cc1C(=O)NNC(=O)CN(C)S(=O)(=O)c1ccc(Cl)cc1,10,1,0,3,.,-1,.,.,.,.,.
O=C(CN1CCCC1)Nc1ccc(Br)cc1[N+](=O)[O-],-7,-1,10,26,6,-11,.,.,.,.,.
Cc1ccc(-n2nnnc2SCC(=O)N2CCc3ccccc3C2)c(C)c1,-5,4,8,14,1,-3,.,.,.,.,.
CC(C)N1CCN(c2ccc(S(=O)(=O)N3CCOCC3)cn2)CC1,11,-3,-5,-8,.,-8,.,.,.,.,.
C(=C\c1ccccc1)/CN1CCN(C(c2cc3ccccc3o2)c2nnnn2-c2ccc3c(c2)OCCO3)CC1 (centres undefined),.,3,.,27,.,.,.,.,.,.,.
Clc1cnc(N/N=C/c2ccco2)c(Cl)c1,61*,-3,81*,-70,-1,-1,15,19,30,84*,20
COc1cccc(C(=O)/C=C/Nc2ccc(S(=O)(=O)Nc3ncccn3)cc2)c1,21,-60,63*,-386,4,35,4,5,-2,20,-5
CC1CC(=O)N(c2ccc(NCCc3ccccc3)c([N+](=O)[O-])c2)C1=O (centres undefined),-16,5,-23,36,0,0,.,.,.,.,.
COc1ccc(C2CN=NC2C(=O)c2ccccc2)cc1 (centres undefined),.,-17,.,22,.,.,.,.,.,.,.
Nc1nnnn1/N=C/c1ccc(O)cc1,89*,-1,95*,-40,-3,90*,93*,93*,101*,98*,85*
Cc1cc[n+](C2=C([O-])c3ccccc3C(=O)/C2=N\S(=O)(=O)c2cccs2)cc1C,39,1,60*,29,2,16,18,30,11,1,3
O=C(O/N=C1\CCCc2ccccc21)C1CC1,0,3,8,21,-1,2,.,.,.,.,.
Cc1cc(C(=O)Nc2ccc(Br)cc2)cs1,5,3,41,6,0,60*,2,22,28,42,3
Oc1ccc(-c2nc3ccccc3s2)c(O)c1,88*,-7,97*,-419,16,86*,95*,94*,101*,75*,78*
CC(C)CCOCC(=O)Nc1cccc(C(=O)O)c1,9,0,58*,7,-5,41,38,35,73*,18,62*
CCSc1nc2ccccc2[nH]1,9,0,-3,12,-1,7,.,.,.,.,.
Cc1ccc2nc(NS(=O)(=O)c3cn(C)nc3C)sc2c1,0,3,-1,2,-6,2,.,.,.,.,.
Cc1ccc2c(c1)Sc1c(ccc3ccccc13)N2,56*,-35,80*,-76,2,11,2,18,4,30,12
Cc1ccc(S(=O)(=O)N2C[C@@H](C)[C@]3(C2)[C@H](O)[C@H](OC(=O)NC2CC2)C[C@H]2C(=O)N(c4ccccc4)C(=O)[C@H]23)cc1,.,1,.,2,.,.,.,.,.,.,.
CCCCN1C(=O)C(C(=O)OCC)CC2=C1CCCC2=O (centres undefined),.,-1,.,-13,.,.,.,.,.,.,.
CC(=O)Nc1nc(-c2ccc3c(c2)OCO3)cs1,9,1,52*,27,13,41,27,24,56*,52*,22
O=C(O)c1cccc(NS(=O)(=O)c2ccc3nnn(O)c3c2)c1,-7,3,14,19,6,-6,.,.,.,.,.
O=C(Nc1ccc(CN2CCCCC2)cc1)Nc1ccccc1Cl,-9,1,2,18,-8,9,.,.,.,.,.
SMILES,SENP8 block-1,SENP1 FRET inh,SENP6 inh,SENP8 block-2,Platelet DG rel,SENP7 inh,SENP8 confirm,SENP6 confirm,SENP7 confirm,Casp3 SENP sel,Luc interf
O=C1/C(=C/c2ccc([N+](=O)[O-])cc2)C=C(c2ccccc2)N1c1ccc(O)cc1,-3,5,-3,24,-4,-9,.,.,.,.,.
CCc1ccccc1NC(=O)c1ccc2c(O)c(S(=O)(=O)c3ccc(OC)cc3)c(=O)[nH]c2c1,-7,1,-5,-10,8,-8,.,.,.,.,.
CC(Oc1ccc(Cl)cc1Cl)C(=O)OCC(=O)c1c(N)n(C)c(=O)n(C)c1=O (centres undefined),5,0,-4,28,.,5,.,.,.,.,.
CC1(C)Oc2ccc3ccc(=O)oc3c2/C(=C/NNC(N)=O)C1=O,-2,-1,7,-16,10,-2,.,.,.,.,.
CC(C)CCNC(=O)C1CCN(S(=O)(=O)c2ccc(-n3cnnn3)cc2)CC1,-12,3,-12,17,1,-6,.,.,.,.,.
CC1(C(=O)NCC2CC2)Cc2c(-c3ccc4c(c3)OCO4)ccnc2O1 (centres undefined),.,2,.,-85,.,.,.,.,.,.,.
COc1cccc(C(=O)N=c2sc3c(C)ccc(OC)c3n2C)c1,68*,1,6,-487,16,97*,11,22,9,13,19
CCOc1ccc(-c2cnc3ccccc3n2)cc1,93*,-3,96*,-441,9,98*,8,61*,79*,88*,58*
COc1cc(/C=N/NC(=O)c2nonc2C)ccc1O,82*,1,67*,15,53*,77*,89*,89*,98*,97*,89*
CSc1ncccc1C(=O)Nc1ncc(C)s1,-10,0,-8,7,-1,-7,.,.,.,.,.
CCOc1ccc(-c2nc(CCl)cs2)cc1,28,1,52*,-24,?,8,54*,70*,91*,67*,46
O=C(/C=C/c1cccc(Br)c1)c1ccc2c(c1)OCO2,34,0,76*,3,4,-33,4,5,-13,-13,10
